Measurements taken from PubChem BioAssay.
Active and inactive are the calls of the source.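 The calls were made as follows, unless noted: active = inhibition above 20% together with a positive visual image hit; inconclusive = visual image hit but inhibition not above 20%; inactive = no visual image hit.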

Columns and labels:
[1] = inhibitors of TNFa-induced NFkB p65 translocation, primary screen, imaging, HUVEC, MLSMR starter and 10KST1 sets (AID 438); conditions: HUVEC TNFa-induced p65 nuclear translocation; cell count: measured here: nuclei count (cytotoxicity indicator), at 2.08 µM; inhibition: at 2 µM, stronger effect = higher value, 0% TNFa-plus-vehicle, 100% no-TNFa wells;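 also: compound added about 3h40 before a 20 min TNFalpha stimulation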;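 as to inhibition: signal is the nuclear over cytoplasmic p65 intensity ratio per well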
[2] = inhibitors of E-selectin induction by TNFa, primary screen, imaging, HUVEC, immunofluorescence, MLSMR starter and 10KST1 sets (AID 487;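 active = visually confirmed hit in the image check and inhibition above 20%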;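 as to inhibition: signal is fraction of cell area covered by stained E-selectin grains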;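 as to nuclei count: 100% = median nuclei count of all wells on the same plate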); conditions: HUVEC TNFalpha-induced E-selectin immunofluorescence imaging, at 2 µM; inhibition: stronger effect = higher value; nuclei count: measured here: cell number, toxicity
[3] = DUSP6 inhibitors restoring Erk phosphorylation by chemical complementation, primary imaging in DUSP6-transfected HeLa (AID 609;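 active = compounds giving at least 50% inhibition in the cell-based MKP-3 phosphatase rescue imaging test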;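 as to inhibition: phospho-Erk level distribution per well compared with pooled transfected vehicle control wells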); conditions: HeLa MKP-3 transfected, phospho-Erk imaging KS statistic, at 10 µM, cells stimulated with TPA for 15 min
[4] = target: Dual specificity protein phosphatase 6 (Homo sapiens) (UniProt Q16828); assay: as above; conditions: HeLa MKP-3 transfected, phospho-Erk imaging KS statistic; at 10 µM; stronger effect = higher value; cells stimulated with TPA for 15 min
Chain of Dual specificity protein phosphatase 6 (Homo sapiens) (Q16828 whole entry, looked up): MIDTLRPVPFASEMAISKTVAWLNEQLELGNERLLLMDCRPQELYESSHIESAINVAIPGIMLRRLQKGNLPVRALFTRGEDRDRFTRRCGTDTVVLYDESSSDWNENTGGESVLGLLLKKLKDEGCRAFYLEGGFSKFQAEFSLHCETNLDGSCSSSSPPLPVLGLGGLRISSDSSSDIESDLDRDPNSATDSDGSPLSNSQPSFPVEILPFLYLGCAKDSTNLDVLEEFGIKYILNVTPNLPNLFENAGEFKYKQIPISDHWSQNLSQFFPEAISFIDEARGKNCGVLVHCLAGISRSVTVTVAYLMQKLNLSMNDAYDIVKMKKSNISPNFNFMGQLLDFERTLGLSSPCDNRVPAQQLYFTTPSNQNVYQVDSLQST

[5] = target: Voltage-gated potassium channel subunit beta-2 (Rattus norvegicus) (UniProt P62483); assay: KvBeta enzyme negative modulators, primary screen, biochemical, NADPH fluorescence (AID 622;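 active = fluorescence slope higher than the sample average by over 3 SD, cut at about -0.22 in these data, passing the limit was not always enough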;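 also: slope of raw intensity against log time taken from 70 to 1610 s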); conditions: recombinant KvBeta, 4-cyanobenzaldehyde reduction, at 10 µM, stronger effect = higher value
Chain of Voltage-gated potassium channel subunit beta-2 (Rattus norvegicus) (P62483 whole entry, looked up): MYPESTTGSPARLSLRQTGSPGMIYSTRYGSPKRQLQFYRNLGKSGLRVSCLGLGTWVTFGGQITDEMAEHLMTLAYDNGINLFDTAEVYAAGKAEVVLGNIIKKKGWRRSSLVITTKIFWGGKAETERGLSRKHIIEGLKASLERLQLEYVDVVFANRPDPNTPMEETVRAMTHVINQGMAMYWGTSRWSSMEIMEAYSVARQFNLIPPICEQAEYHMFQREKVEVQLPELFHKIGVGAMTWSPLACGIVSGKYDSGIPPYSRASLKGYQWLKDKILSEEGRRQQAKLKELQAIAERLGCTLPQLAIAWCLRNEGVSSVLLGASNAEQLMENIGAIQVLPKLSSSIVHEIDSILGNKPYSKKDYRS

[6] = target: Voltage-gated potassium channel subunit beta-2 (Rattus norvegicus) (UniProt P62483); assay: KvBeta positive modulators, primary screen, biochemical, NADPH fluorescence (AID 623;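 active = NADPH fluorescence slope more negative than the mean of all samples by about 3 SD, 99.7% confidence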;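 also: fluorescence intensity change per second fitted from 20 to 320 s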); conditions: Recombinant KvBeta, NADPH fluorescence decrease slope, 10 min; at 10 µM; stronger effect = lower value
[7] = target: Alpha-2C adrenergic receptor (Homo sapiens) (UniProt P18825); assay: modulators of alpha2C/GIRK thallium flux, primary screen, cell-based, HEK293 alpha2C/GIRK1/2 (AID 624;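 active = fluorescence slope after compound addition differing from the mean of all screened samples at 99.7% confidence, in either direction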;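 also: slope of fluorescence ratio to pre-addition baseline per second over 15 to 24 s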); conditions: thallium flux BTC fluorescence, at 10 µM, actives lie on both sides
Chain of Alpha-2C adrenergic receptor (Homo sapiens) (P18825 whole entry, looked up): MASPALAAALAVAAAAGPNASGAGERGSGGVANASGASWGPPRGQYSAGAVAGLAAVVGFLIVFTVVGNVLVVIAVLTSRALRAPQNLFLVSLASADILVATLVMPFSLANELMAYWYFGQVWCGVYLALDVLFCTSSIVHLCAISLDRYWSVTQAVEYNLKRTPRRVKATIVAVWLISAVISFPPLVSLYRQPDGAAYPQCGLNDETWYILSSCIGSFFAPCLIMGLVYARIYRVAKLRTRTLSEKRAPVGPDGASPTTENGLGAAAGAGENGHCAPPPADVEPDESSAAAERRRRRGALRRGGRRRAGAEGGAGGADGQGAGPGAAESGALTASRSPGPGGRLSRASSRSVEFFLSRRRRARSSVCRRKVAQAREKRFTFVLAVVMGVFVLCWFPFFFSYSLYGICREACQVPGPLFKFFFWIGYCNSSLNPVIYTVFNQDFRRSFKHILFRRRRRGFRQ

[8] = inhibitors of larval lipid processing in zebrafish, primary screen, whole organism, PED6 fluorescence, gall bladder and intestine (AID 686;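 active = a full or partial loss of lipid-probe fluorescence in the fish gall bladder, intestine or both, judged by eye; inactive = no fluorescence loss, or compound toxic to the fish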;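 also: larvae 5 to 7 days old with five fish per well; signal comes from phospholipase A2 cleavage of quenched PED6 carried via bile; overnight exposure to compound and PED6 before scoring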); conditions: Zebrafish larvae PED6 lipid processing, fluorescence scoring; screened at 20 µM (by protocol)
How it was run: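 Doses: 20 µM single dose. Test system: live zebrafish larvae aged 5-7 days, whole organism. Quantity: five larvae per well. Measured by: By-eye fluorescence microscopy. Reagent: ingested quenched lipid PED6 at 100 nM. Read-out: visual per-well fluorescence inhibition score. Times: overnight exposure of larvae to compound plus PED6.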

[9] = inhibitors of Chlamydomonas gravitaxis, primary screen, whole organism, Chlamydomonas reinhardtii, WT vs cilia-less mutant, absorbance, 96-well (AID 463189;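 active = inhibition at or above 50% relative to wild type and mutant plate controls; inactive = inhibition below 50%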;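 also: 0% = wild type cc124 cells in DMSO and 100% = ciliumless bld1 mutant cells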); conditions: OD600 absorbance, 2 days, at 10 µM, stronger effect = higher value
[10] = measured here: cell density z-score
[11] = measured here: nuclear c-Myc green intensity z-score
[12] = measured here: nuclear pErk red intensity z-score, stronger effect = higher value

Row | SMILES | cell count [1] | inhibition [1] | inhibition [2] | nuclei count [2] | z-score [3, 10] | z-score [3, 11] | z-score [3, 12] | inhibition [4] | fluorescence slope [5] | NADPH fluorescence slope [6] | slope [7] | outcome [8] | inhibition [9]
1 | O=C(CNC1=NCCC1)c1ccc2c(c1)OCCO2 | 488 | -10.2% (inactive) | -73% (inactive) | 161% | -0.692 | -1.12 | -0.547 | 28.6% (inactive) | -0.485 (inactive) | -0.000113 (inactive) | 0.006 (inactive) | inactive | -8.59% (inactive)
2 | CC(=O)c1ccc(O)c(CO)c1 | 639 | -20.9% (inactive) | -32.3% (inactive) | 101% | -0.0166 | 0.525 | -0.493 | 4.37% (inactive) | -0.463 (inactive) | -1.1e-05 (inactive) | 0.00706 (inactive) | inactive | -12.4% (inactive)
3 | COC(=O)C1=C(C)OC(N)=C(C#N)C1c1ccc(OC)c(OC)c1OC (stereo unspecified) | 401 | -10.3% (inactive) | -52.9% (inactive) | 104% | 0.861 | -0.767 | -0.967 | 26.5% (inactive) | -0.557 (inactive) | -8.1e-05 (inactive) | 0.00455 (inactive) | inactive | 42.2% (inactive)
4 | COc1ccc(C2=Nn3c(nnc3-c3cccnc3)SC2)cc1OC | 614 | -5.8% (inactive) | -109% (inactive) | 152% | -0.53 | 0.48 | 0.0126 | -7.86% (inactive) | -0.398 (inactive) | -0.000172 (inactive) | 0.00709 (inactive) | inactive | 2.3% (inactive)
5 | COc1ccc(C2C(C#N)=C(N)SC(N)=C2C#N)cc1OC | 280 | -16.8% (inactive) | -21.6% (inactive) | 85.8% | 0.114 | 1.01 | -1.06 | -10.5% (inactive) | -0.401 (inactive) | -5.5e-05 (inactive) | 0.00592 (inactive) | inactive | -3.02% (inactive)
6 | CC(C)CC(C(=O)O)C(C)CC(=O)Nc1ccn(-c2ccccc2)n1 (stereo unspecified) | 345 | -19.4% (inactive) | -326% (inactive) | 150% | 1.41 | -1.41 | -0.175 | 15.1% (inactive) | -0.401 (inactive) | -3.3e-05 (inactive) | 0.0075 (inactive) | inactive | 13.3% (inactive)
7 | CCCSC1=C(C#N)C(c2ccc(OC)cc2)C2=C(CC(C)(C)CC2=O)N1 (stereo unspecified) | 364 | -8.4% (inactive) | -74.2% (inactive) | 160% | 1.35 | -0.891 | 0.22 | -4.59% (inactive) | -0.439 (inactive) | -0.000144 (inactive) | 0.00555 (inactive) | inactive | 15.5% (inactive)
8 | COC(=O)CSc1nnc2n(-c3ccc(OC)cc3)c(=O)c3c4c(sc3n12)CCCCC4 | 607 | -2.8% (inactive) | -233% (inactive) | 149% | -0.0268 | 0.911 | -4.12 | 1.04% (inactive) | -0.411 (inactive) | -4.4e-05 (inactive) | 0.00667 (inactive) | inactive | -10.1% (inactive)
9 | CC(=O)c1c(C)c2c(n1CCN(C)C)CCCC2 | 518 | -10% (inactive) | 17.6% (inactive) | 93.6% | -0.53 | 2.44 | 1.25 | -11.5% (inactive) | -0.521 (inactive) | -1.7e-05 (inactive) | 0.0146 (active) | inactive | -13.1% (inactive)
10 | CCOC(=O)CSC1=C(C#N)C(c2ccc(OC)cc2)C2=C(CC(C)(C)CC2=O)N1 (stereo unspecified) | 362 | -10.7% (inactive) | -126% (inactive) | 174% | 0.65 | -1.25 | -0.233 | -8.59% (inactive) | -0.411 (inactive) | -0.000354 (inactive) | 0.00489 (inactive) | inactive | 25.7% (inactive)
11 | N#Cc1c(N)nc(SCc2ccccn2)c(C#N)c1-c1cccs1 | 526 | -6.5% (inactive) | -189% (inactive) | 176% | 0.739 | 1.34 | -0.969 | 4.25% (inactive) | -0.289 (inactive) | 1.5e-05 (inactive) | 0.00485 (inactive) | inactive | 1.02% (inactive)
12 | CC1CN(C2CCN(C(=O)COc3ccccc3)CC2)CC(C)O1 (stereo unspecified) | 357 | -12.6% (inactive) | -160% (inactive) | 111% | -0.694 | 1.72 | -2.62 | 1.75% (inactive) | -0.455 (inactive) | -1.3e-05 (inactive) | 0.00556 (inactive) | inactive | -3.28% (inactive)
13 | CCOc1nc(Oc2cccc(C(=O)O)c2)nc(Oc2cccc(C(=O)O)c2)n1 | 627 | -14.8% (inactive) | -46.5% (inactive) | 182% | 0.0666 | 0.636 | -0.0605 | -1.12% (inactive) | -0.538 (inactive) | -3.4e-05 (inactive) | 0.00497 (inactive) | inactive | 6.3% (inactive)
14 | CCOc1ccc(C2=Nn3c(nnc3-c3ccccn3)SC2)cc1 | 493 | 1.1% (inactive) | -197% (inactive) | 107% | 1.13 | -0.317 | 0.587 | -13.3% (inactive) | -0.467 (inactive) | -3.6e-05 (inactive) | 0.00617 (inactive) | inactive | 0.114% (inactive)
15 | CC(=O)Nn1cnc2c(c1=O)C1(CCCC1)Cc1ccccc1-2 | 520 | -1.9% (inactive) | 29.6% (inactive) | 113% | -0.985 | 1.83 | 1.16 | -2.69% (inactive) | -0.382 (inactive) | -2e-06 (inactive) | 0.0042 (inactive) | inactive | 43% (inactive)
16 | CCOC(=O)c1c(C)n(C)c2ccc(OC)c(NC(=O)CN3CCSCC3)c12 | 331 | -7.1% (inactive) | 35.2% (inactive) | 91.7% | -1.52 | -0.0806 | 1.39 | 5.42% (inactive) | -0.449 (inactive) | -1.5e-05 (inactive) | 0.0065 (inactive) | inactive | 37% (inactive)
17 | CN(C)CCNc1nc(-c2ccco2)c2c(c1C#N)CC(C)(C)OC2 | 621 | -14.2% (inactive) | -15.8% (inactive) | 164% | -0.37 | -0.517 | 0.864 | 1.48% (inactive) | -0.34 (inactive) | -5.5e-05 (inactive) | 0.00509 (inactive) | inactive | 17.6% (inactive)
18 | CCOC(=O)c1c(CNCCN(CC)CC)n(C)c2cc(Br)c(OC)cc12 | 321 | 3.8% (inactive) | -25% (inactive) | 77.4% | -0.115 | 0.118 | -0.0858 | 1.75% (inactive) | -0.439 (inactive) | -8.8e-06 (inactive) | 0.00617 (inactive) | inactive | 28.1% (inactive)
19 | CCCCOc1ccc(C(=O)OC2CC(C)N(C)CC2C)cc1 (stereo unspecified) | 358 | -21.6% (inactive) | -186% (inactive) | 155% | -0.354 | -1.1 | -0.696 | -14% (inactive) | -0.46 (inactive) | -0.000115 (inactive) | 0.00554 (inactive) | inactive | 144% (active)
20 | N/C(CCN1CCCCC1)=N/O | 582 | -29.9% (inactive) | 25.5% (inactive) | 169% | 0.685 | -0.291 | -0.968 | -4.27% (inactive) | -0.418 (inactive) | -9.2e-06 (inactive) | 0.00552 (inactive) | inactive | 12.2% (inactive)
21 | COc1cc(C)nc(Oc2ccc(OCCOc3ccc(C)cc3)nn2)n1 | 440 | -2.4% (inactive) | -191% (inactive) | 163% | 0.149 | -0.102 | 0.972 | 2.46% (inactive) | -0.415 (inactive) | -3.1e-05 (inactive) | 0.00505 (inactive) | inactive | 3.2% (inactive)
22 | CCOc1ccc(/C(O)=C2/C(=O)C(=O)N(CCN(CC)CC)C2c2ccco2)cc1 (stereo unspecified) | 494 | -10.3% (inactive) | -38.9% (inactive) | 136% | 0.106 | 0.969 | -0.475 | -15% (inactive) | -0.521 (inactive) | -4.6e-05 (inactive) | 0.00598 (inactive) | inactive | -2.21% (inactive)
23 | COCCNc1cc(C)c(C#N)c2nc3ccccc3n12 | 564 | 2.6% (inactive) | -78.8% (inactive) | 108% | -2.44 | 1.04 | -1.31 | 13.9% (inactive) | -0.383 (inactive) | 1.2e-06 (inactive) | 0.00535 (inactive) | inactive | -12.3% (inactive)
24 | O=c1oc2c3c4c(cc2c(C(F)(F)F)c1CCN1CCOCC1)CCCN4CCC3 | 507 | -1% (inactive) | -59.8% (inactive) | 160% | -0.81 | 0.512 | -1.2 | -4.78% (inactive) | -0.315 (inactive) | -4.5e-05 (inactive) | 0.0309 (active) | inactive | -7.21% (inactive)
25 | NS(=O)(=O)c1ccc(-c2ccc(C=NC3CCS(=O)(=O)C3)o2)cc1 (stereo unspecified) | 576 | 0.1% (inactive) | -53.9% (inactive) | 94% | -1.97 | 0.0247 | 1.53 | -4.7% (inactive) | -0.59 (inactive) | -5.6e-05 (inactive) | 0.00467 (inactive) | inactive | -10.3% (inactive)
26 | CC1(C)Cc2c(sc3[nH]c(=S)n(Cc4ccco4)c(=O)c23)CO1 | 541 | -15.5% (inactive) | -74.4% (inactive) | 117% | -0.898 | -0.375 | -0.762 | -2.69% (inactive) | -0.361 (inactive) | 2.2e-05 (inactive) | 0.0124 (active) | inactive | -12.6% (inactive)
27 | CCOc1ccccc1N1CCN(c2nc3ccccc3nc2C(C#N)C(=O)OC(C)C)CC1 (stereo unspecified) | 451 | -7.4% (inactive) | -161% (inactive) | 148% | -1.19 | -0.0935 | 0.236 | -10.1% (inactive) | -0.399 (inactive) | -2.9e-05 (inactive) | 0.00483 (inactive) | inactive | 10.3% (inactive)
